This is an account of results in paper PMC5835461 (Journal of Diabetes Investigation, 2017).

A short description of data set [1]: Pharmacokinetics: free serum IAsp concentration. Type of data set: in vivo, human (Japanese patients with type 1 diabetes). Conditions: Japanese T1D patients; 0.2 U/kg single s.c. dose; least squares mean. The method, boiled down:
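Randomized, double-blind crossover with 3–12 days between dosing visits. After an overnight fast, patients received 0.2 U/kg subcutaneously into the lower abdominal wall. A euglycemic clamp held BG at 5.5 mmol/L, with sampling from 10 min pre-dose to 12 h post-dose. Free serum IAsp (PEG-precipitated) was measured by validated ELISA (LLOQ 10 pmol/L). Times were taken from raw individual profiles and analysed by linear mixed model.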

Data set [2] deals with Japanese patients with type 1 diabetes. In words: Safety assessments. Conditions: Japanese T1D patients; 0.2 U/kg single s.c. dose. Format: in vivo, human. The method, boiled down: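 Monitored through screening, two single 0.2 U/kg subcutaneous dosing visits and follow-up 7–21 days after second dose. Covered adverse events, injection site reactions, hypoglycemia, safety laboratory parameters, vital signs, physical examination and ECG. Hypoglycemia counted as confirmed if severe (third-party assistance) or plasma glucose <3.1 mmol/L. Summary statistics covered all patients receiving at least one dose.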

As to insulin aspart [IAsp], in data set [1], the “t Early 50% Cmax” value was found to be 29.3 min and the t max came out at 1.14 h. Further, in data set [2], the “Confirmed hypoglycemic episodes or injection site reactions” value was “No confirmed hypoglycemic episodes or injection site reactions”, the Serious adverse events entry is given as “no serious adverse events” and the Tolerability result is reported as “well tolerated”.
